# From ChEMBL document CHEMBL1149144, “Structure-based design of potent retinoid X receptor alpha agonists” (J Med Chem, 2004)
# How the values were obtained:
# [1] = biological target: T1, Retinoic acid receptor RXR-alpha (Homo sapiens, UniProt P19793); assay: Binding affinity for retinoid X receptor alpha (RXRalpha), using 9-cis-[3H]-retinoic acid
# T1 sequence (P19793 whole entry): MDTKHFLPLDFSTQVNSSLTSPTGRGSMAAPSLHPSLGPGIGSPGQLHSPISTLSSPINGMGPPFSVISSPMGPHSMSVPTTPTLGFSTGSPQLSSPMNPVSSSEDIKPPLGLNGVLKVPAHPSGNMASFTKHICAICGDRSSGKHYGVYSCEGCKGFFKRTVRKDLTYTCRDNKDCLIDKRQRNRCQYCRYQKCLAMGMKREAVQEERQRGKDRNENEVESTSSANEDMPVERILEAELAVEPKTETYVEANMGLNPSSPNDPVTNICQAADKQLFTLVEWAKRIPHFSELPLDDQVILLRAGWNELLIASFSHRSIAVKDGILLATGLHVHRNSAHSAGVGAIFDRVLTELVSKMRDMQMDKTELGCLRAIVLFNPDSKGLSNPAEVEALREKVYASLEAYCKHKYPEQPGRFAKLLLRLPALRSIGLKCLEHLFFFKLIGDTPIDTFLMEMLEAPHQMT
# Method in brief: (§1)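 Scintillation proximity binding assay; Ki from competition of 2.5 nM 9-cis-RA at RXRα and RARα, with test compound up to 10 µM.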
# [2] = biological target: T2, Retinoic acid receptor alpha (Homo sapiens, UniProt P10276); assay: Effective concentration for Retinoic acid receptor alpha activity in CV-1 cells; assay type: functional, cell-based
# T2 sequence (P10276 whole entry): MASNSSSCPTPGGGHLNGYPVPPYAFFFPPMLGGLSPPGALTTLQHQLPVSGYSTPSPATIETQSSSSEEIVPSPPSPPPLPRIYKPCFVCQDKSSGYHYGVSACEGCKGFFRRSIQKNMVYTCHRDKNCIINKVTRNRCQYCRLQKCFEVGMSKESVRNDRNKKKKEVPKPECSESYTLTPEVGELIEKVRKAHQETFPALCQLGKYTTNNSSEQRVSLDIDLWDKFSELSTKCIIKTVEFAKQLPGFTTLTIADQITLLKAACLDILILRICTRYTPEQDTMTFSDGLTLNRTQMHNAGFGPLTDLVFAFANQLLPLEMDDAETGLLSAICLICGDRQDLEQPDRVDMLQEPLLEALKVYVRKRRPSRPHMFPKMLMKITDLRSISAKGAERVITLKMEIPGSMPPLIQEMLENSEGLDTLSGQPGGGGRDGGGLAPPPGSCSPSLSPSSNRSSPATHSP
# Method in brief: (§2)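 CV-1 monkey kidney cells transiently transfected with a full-length hRXRα expression vector (RXRα) or a GAL4-hRARα vector (RARα), each with an RXRα- or RARα-responsive reporter gene construct. Top concentration 10 µM; EC50 calculated from the reporter response.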
# [3] = biological target: T1, Retinoic acid receptor RXR-alpha; assay: Effective concentration for Retinoid X receptor alpha activity in CV-1 cells; assay type: functional, cell-based; method in brief: as §2
# [4] = biological target: T2, Retinoic acid receptor alpha; assay: Binding affinity for retinoic acid receptor alpha (RARalpha), using 9-cis-[3H]-retinoic acid; method in brief: as §1
# [5] = biological target: T1, Retinoic acid receptor RXR-alpha; assay: Effective concentration for Retinoid X receptor alpha activity in CV-1 cells; Partial agonist; assay type: functional, cell-based; method in brief: as §2
# [6] = tested on: Mus musculus; assay: Effect on percent change in weight of liver to body at 10 mg/kg was measured in vivo in mice; assay type: functional
# Method in brief: (§3)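 Male diabetic db/db mice given vehicle or compound in vehicle orally.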
# [7] = tested on: Mus musculus; assay: Effect on percent change in weight of liver to body at 100 mg/kg was measured in vivo in mice; assay type: functional; method in brief: as §3
# [8] = tested on: Mus musculus; assay: Effect on percent change in weight of liver to body at 30 mg/kg was measured in vivo in mice; assay type: functional; method in brief: as §3
# [9] = tested on: Mus musculus; assay: Effect on nonesterified free fatty acid at 10 mg/kg was measured in vivo in mice; assay type: functional; method in brief: as §3
# [10] = tested on: Mus musculus; assay: Effect on nonesterified free fatty acid at 100 mg/kg was measured in vivo in mice; assay type: functional; method in brief: as §3
# [11] = tested on: Mus musculus; assay: Effect on nonesterified free fatty acid at 30 mg/kg was measured in vivo in mice; assay type: functional; method in brief: as §3
# [12] = tested on: Mus musculus; assay: Effect on lipid hydrolysis at 30 mg/kg was measured in vivo in mice; assay type: functional
# Method in brief: (§4)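 Male diabetic db/db mice were given the test agent orally in vehicle, with a vehicle-only control group.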
# [13] = tested on: Mus musculus; assay: Effect on aspartate aminotransferase release by liver at 10 mg/kg was measured in vivo in mice; assay type: functional; method in brief: as §3
# [14] = tested on: Mus musculus; assay: Effect on aspartate aminotransferase release by liver at 100 mg/kg was measured in vivo in mice; assay type: functional; method in brief: as §3
# [15] = tested on: Mus musculus; assay: Effect on aspartate aminotransferase release by liver at 30 mg/kg was measured in vivo in mice; assay type: functional; method in brief: as §3
# [16] = tested on: Mus musculus; assay: Effect on lipid hydrolysis at 10 mg/kg was measured in vivo in mice; assay type: functional; method in brief: as §4
# [17] = tested on: Mus musculus; assay: Effect on lipid hydrolysis at 100 mg/kg was measured in vivo in mice; assay type: functional; method in brief: as §4
# [18] = tested on: Mus musculus; assay: Antihyperglycemic activity of compound at 10 mg/kg was determined in vivo in mice; assay type: functional; method in brief: as §4
# [19] = tested on: Mus musculus; assay: Antihyperglycemic activity of compound at 10 mg/kg was measured as percent glycosylated hemoglobin in vivo in mice; assay type: functional; method in brief: as §3
# [20] = tested on: Mus musculus; assay: Antihyperglycemic activity of compound at 100 mg/kg was determined in vivo in mice; assay type: functional; method in brief: as §4
# [21] = tested on: Mus musculus; assay: Antihyperglycemic activity of compound at 100 mg/kg was measured as percent glycosylated hemoglobin in vivo in mice; assay type: functional; method in brief: as §3
# [22] = tested on: Mus musculus; assay: Antihyperglycemic activity of compound at 30 mg/kg was determined in vivo in mice; assay type: functional; method in brief: as §4
# [23] = tested on: Mus musculus; assay: Antihyperglycemic activity of compound at 30 mg/kg was measured as percent glycosylated hemoglobin in vivo in mice; assay type: functional; method in brief: as §3
# [24] = tested on: Rattus norvegicus; assay: Antihyperglycemic activity of compound at 10 mg/kg was determined in vivo in rats; assay type: functional
# Method in brief: (§5)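 Male Zucker diabetic fatty (ZDF) rats were given the test agent orally in vehicle, with a vehicle-only control group.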
# [25] = tested on: Rattus norvegicus; assay: Antihyperglycemic activity of compound at 10 mg/kg was measured as percent glycosylated hemoglobin in vivo in rats; assay type: functional
# Method in brief: (§6)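 Male Zucker diabetic fatty (ZDF) rats dosed orally with vehicle or compound in vehicle.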
# [26] = tested on: Rattus norvegicus; assay: Antihyperglycemic activity of compound at 3 mg/kg was determined in vivo in rats; assay type: functional; method in brief: as §5
# [27] = tested on: Rattus norvegicus; assay: Antihyperglycemic activity of compound at 3 mg/kg was measured as percent glycosylated hemoglobin in vivo in rats; assay type: functional; method in brief: as §6
# [28] = tested on: Rattus norvegicus; assay: Antihyperglycemic activity of compound at 30 mg/kg was measured as percent glycosylated hemoglobin in vivo in rats; assay type: functional; method in brief: as §6
# [29] = tested on: Rattus norvegicus; assay: Antihyperglycemic activity of compound was determined in vivo in rats; assay type: functional; method in brief: as §5
# [30] = tested on: Rattus norvegicus; assay: Effect on aspartate aminotransferase release by liver at 10 mg/kg was measured in vivo in rats; assay type: functional; method in brief: as §6
# [31] = tested on: Rattus norvegicus; assay: Effect on aspartate aminotransferase release by liver at 3 mg/kg was measured in vivo in rats; assay type: functional; method in brief: as §6
# [32] = tested on: Rattus norvegicus; assay: Effect on aspartate aminotransferase release by liver at 30 mg/kg was measured in vivo in rats; assay type: functional; method in brief: as §6
# [33] = tested on: Rattus norvegicus; assay: Effect on lipid hydrolysis at 10 mg/kg was measured in vivo in rats; assay type: functional; method in brief: as §5
# [34] = tested on: Rattus norvegicus; assay: Effect on lipid hydrolysis at 3 mg/kg was measured in vivo in rats; assay type: functional; method in brief: as §5
# [35] = tested on: Rattus norvegicus; assay: Effect on lipid hydrolysis at 30 mg/kg was measured in vivo in rats; assay type: functional; method in brief: as §5
# [36] = tested on: Rattus norvegicus; assay: Effect on nonesterified free fatty acid at 10 mg/kg was measured in vivo in rats; assay type: functional; method in brief: as §6
# [37] = tested on: Rattus norvegicus; assay: Effect on nonesterified free fatty acid at 3 mg/kg was measured in vivo in rats; assay type: functional; method in brief: as §6
# [38] = tested on: Rattus norvegicus; assay: Effect on nonesterified free fatty acid at 30 mg/kg was measured in vivo in rats; assay type: functional; method in brief: as §6
# [39] = tested on: Rattus norvegicus; assay: Effect on percent change in weight of liver to body at 10 mg/kg was measured in vivo in rats; assay type: functional; method in brief: as §6
# [40] = tested on: Rattus norvegicus; assay: Effect on percent change in weight of liver to body at 3 mg/kg was measured in vivo in rats; assay type: functional; method in brief: as §6
# [41] = tested on: Rattus norvegicus; assay: Effect on percent change in weight of liver to body at 30 mg/kg was measured in vivo in rats; assay type: functional; method in brief: as §6
structure (smiles),measurement,setting,value
CC1(C)CCC(C)(C)c2cc(C3CCCc4oc(/C=C5/SC(=O)NC5=O)cc43)ccc21 (centres undefined),Ki,[1],20 nM
same,EC50,[2],> 10000 nM
same,EC50,[3],4 nM
same,Ki,[4],> 1000 nM
CCCOc1cc2c(cc1C1CCCc3oc(/C=C/C(=O)O)cc31)C(C)(C)CCC2(C)C (centres undefined),Ki,[1],100 nM
same,EC50,[2],> 10000 nM
same,EC50,[5],137 nM
same,Ki,[4],> 1000 nM
CC1(C)CCC(C)(C)c2cc(C3CCCc4oc(/C=C/C(=O)O)cc43)ccc21 (stereo in doubt),Ki,[1],5 nM
same,EC50,[2],> 10000 nM
same,EC50,[3],5 nM
same,Ki,[4],> 1000 nM
"CC1(C)CCC(C)(C)c2cc(C3CCCc4oc(/C=C/C(=O)O)cc43)ccc21 (single isomer, unassigned)",Ki,[1],200 nM
same,EC50,[2],> 10000 nM
same,EC50,[3],40 nM
same,Ki,[4],> 1000 nM
CC1(C)CCC(C)(C)c2cc(C3CCCc4sc(/C=C/C(=O)O)cc43)ccc21 (centres undefined),Ki,[1],40 nM
same,EC50,[2],> 10000 nM
same,EC50,[3],20 nM
same,Ki,[4],> 1000 nM
COc1cc2c(cc1C1CCCc3oc(/C=C/C(=O)O)cc31)C(C)(C)CCC2(C)C (centres undefined),Ki,[1],20 nM
same,EC50,[2],> 10000 nM
same,EC50,[5],48 nM
same,Ki,[4],> 1000 nM
CC1(C)CCC(C)(C)c2cc(Cc3coc(/C=C/C(=O)O)c3)ccc21,Ki,[1],138 nM
same,Ki,[4],> 1000 nM
CC1(C)CCC(C)(C)c2cc(C3CCCc4oc(/C=C/C(=O)O)cc43)ccc21 (racemic),Activity,[6],8.23%
same,Activity,[7],9.33%
same,Activity,[8],8.58%
same,Activity,[9],0.45 m equiv l-1
same,Activity,[10],0.4 m equiv l-1
same,Activity,[11],0.56 m equiv l-1
same,Activity,[12],83 mg/dL
same,Activity,[13],137 U l-1
same,Activity,[14],158 U l-1
same,Activity,[15],116 U l-1
same,Activity,[16],91 mg/dL
same,Activity,[17],62 mg/dL
same,Activity,[18],346 mg/dL
same,Activity,[19],9.41%
same,Activity,[20],233 mg/dL
same,Activity,[21],8.51%
same,Activity,[22],309 mg/dL
same,Activity,[23],8.84%
same,Activity,[24],129 mg/dL
same,Activity,[25],7.44%
same,Activity,[26],147 mg/dL
same,Activity,[27],7.75%
same,Activity,[28],7.04%
same,Activity,[29],118 mg/dL
same,Activity,[30],108 U l-1
same,Activity,[31],98 U l-1
same,Activity,[32],136 U l-1
same,Activity,[33],2199 mg/dL
same,Activity,[34],2462 mg/dL
same,Activity,[35],1353 mg/dL
same,Activity,[36],0.49 m equiv l-1
same,Activity,[37],0.8 m equiv l-1
same,Activity,[38],0.38 m equiv l-1
same,Activity,[39],6.56%
same,Activity,[40],5.74%
same,Activity,[41],7.06%
same,Ki,[1],6 nM
same,EC50,[2],> 10000 nM
same,EC50,[3],3 nM
same,Ki,[4],> 1000 nM
O=C1NC(=O)/C(=C/c2ccc(-c3cccc(C(F)(F)F)c3)o2)S1,Ki,[1],7400 nM
CC1(C)CCC(C)(C)c2cc(-c3ccc(/C=C/C(=O)O)o3)ccc21,Ki,[1],> 1000 nM
same,Ki,[4],93 nM
